ChEMBL document CHEMBL1156597, “Structure-activity relationship of kahalalide F synthetic analogues” (J Med Chem, 2008)

Key:
DU-145 = experiment: Cytotoxicity against human DU145 cells after 48 hrs by SRB assay; assay type: functional, cell-based; details: Homo sapiens, DU-145, 48 h; for CC50: read-out: LC50 (the source's name)
How it was run: (§1)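 Cells grown in RPMI 1640 with 10% FBS and penicillin/streptomycin at 37 °C and 5% CO₂, trypsinized, then seeded at 5 × 10³/well. After 18 h drug-free attachment, samples in DMSO/EtOH/PBS (0.5:0.5:99) were added for 48 h continuous exposure. Cells were fixed with cold TCA (1 h, 4 °C) and stained with SRB (10 min). Tris-solubilized stain read at 490 nm. Triplicate wells, mean ± SD; GI₅₀ derived.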

LNCaP = experiment: Cytotoxicity against human LNcaP cells after 48 hrs by SRB assay; assay type: functional; details: for CC50: read-out: LC50 (the source's name); how it was run: as §1
[1] = Cytotoxicity against human IGROV cells after 48 hrs by SRB assay; assay type: functional; details: for CC50: read-out: LC50 (the source's name); how it was run: as §1
[2] = Cytotoxicity against human IGROV-ET cells after 48 hrs by SRB assay; assay type: functional; details: for CC50: read-out: LC50 (the source's name); how it was run: as §1
SK-BR-3 = experiment: Cytotoxicity against human SKBR3 cells after 48 hrs by SRB assay; assay type: functional; details: SK-BR-3, 48 h; for GI50: read-out: GI50; for CC50: read-out: LC50 (the source's name); how it was run: as §1
SK-MEL-28 = experiment: Cytotoxicity against human SK-MEL-28 cells after 48 hrs by SRB assay; assay type: functional, cell-based; details: Homo sapiens, SK-MEL-28, 48 h; for GI50: read-out: GI50; for CC50: read-out: LC50 (the source's name); how it was run: as §1
A549 = experiment: Cytotoxicity against human A549 cells after 48 hrs by SRB assay; assay type: functional, cell-based; details: Homo sapiens, A549, 48 h; how it was run: as §1
K562 = experiment: Cytotoxicity against human K562 cells after 48 hrs by SRB assay; assay type: functional; details: K562, 48 h; for CC50: read-out: LC50 (the source's name); how it was run: as §1
PANC-1 = experiment: Cytotoxicity against human PANC1 cells after 48 hrs by SRB assay; assay type: functional; details: PANC-1, 48 h; for CC50: read-out: LC50 (the source's name); how it was run: as §1
HT-29 = experiment: Cytotoxicity against human HT29 cells after 48 hrs by SRB assay; assay type: functional, cell-based; details: Homo sapiens, HT-29, 48 h; for CC50: read-out: LC50 (the source's name); how it was run: as §1
LoVo [3] = experiment: Cytotoxicity against human LoVo cells after 48 hrs by SRB assay; assay type: functional; details: for CC50: read-out: LC50 (the source's name)
LoVo [4] = experiment: Cytotoxicity against human doxorubicin resistant LoVo cells after 48 hrs by SRB assay; assay type: functional; details: for CC50: read-out: LC50 (the source's name); how it was run: as §1
HeLa = experiment: Cytotoxicity against human HeLa cells after 48 hrs by SRB assay; assay type: functional; details: for CC50: read-out: LC50 (the source's name); how it was run: as §1
[5] = Cytotoxicity against human HeLa-APL cells after 48 hrs by SRB assay; assay type: functional; how it was run: as §1

Row | SMILES | GI50 (DU-145; read-out: GI50) [µM] | CC50 (DU-145) [µM] | GI50 (LNCaP) [µM] | TGI (LNCaP) [µM] | CC50 (LNCaP) [µM] | GI50 [1] [µM] | GI50 ([1]; read-out: GI50) [µM] | CC50 [1] [µM] | GI50 [2] [µM] | GI50 ([2]; read-out: GI50) [µM] | CC50 [2] [µM] | TGI (SK-BR-3) [µM] | GI50 (SK-BR-3) [µM] | CC50 (SK-BR-3) [µM] | TGI (SK-MEL-28) [µM] | GI50 (SK-MEL-28) [µM] | CC50 (SK-MEL-28) [µM] | LC50 (A549) [µM] | GI50 (A549; read-out: GI50) [µM] | GI50 (K562) [µM] | also measured
1 | C/C=C1\NC(=O)[C@H](Cc2ccccc2)NC(=O)[C@@H](C(C)C)NC(=O)[C@@H]([C@H](C)CC)NC(=O)[C@H](NC(=O)[C@H](NC(=O)[C@H](CCCN)NC(=O)[C@H]2CCCN2C(=O)[C@H](NC(=O)[C@@H](NC(=O)[C@@H](NC(=O)[C@@H](CCCN)NC(=O)CCCC(C)C)[C@@H](C)O)C(C)C)C(C)C)[C@H](C)CC)[C@H](C)OC(=O)[C@H](C(C)C)NC1=O | 1.16 | 1.17 | 0.853 | 1.17 | 0.95 | 0.63 | 1.13 | 0.382 | 0.806 | 0.103 | 0.559 | 1.77 | 1.72 | 0.907 | 1.15 | 1.14 | 1.16 | 3.84 | 0.747 | 0.877 | TGI (DU-145): 1.27 µM; GI50 (A549): 0.888 µM; TGI (K562): 1.12 µM; CC50 (K562): 1.91 µM; GI50 (PANC-1): 1.42 µM; TGI (PANC-1): 1.24 µM; CC50 (PANC-1): 1.76 µM; CC50 (HT-29): 4.27 µM; CC50 (LoVo [3]): 0.33 µM; CC50 (LoVo [4]): 0.296 µM; GI50 (HeLa): 1.37 µM; TGI (HeLa): 1.4 µM; CC50 (HeLa): 1.03 µM; GI50 [5]: 1.1 µM; LC50 (concentration giving 50% net cell kill) [5]: 0.965 µM; TGI [5]: 1.07 µM
2 | C/C=C1\NC(=O)[C@H](Cc2ccccc2)NC(=O)[C@@H](C(C)C)NC(=O)[C@@H]([C@H](C)CC)NC(=O)[C@H](NC(=O)[C@H](NC(=O)[C@H](CCCN)NC(=O)[C@H]2CCCN2C(=O)[C@H](NC(=O)[C@@H](NC(=O)[C@@H](NC(=O)[C@H](NC(=O)CC[C@H](C)CC)C(C)C)[C@@H](C)O)C(C)C)C(C)C)[C@H](C)CC)[C@H](C)OC(=O)[C@H](C(C)C)NC1=O | 1.44 | 1.13 | 1.47 | 1.29 | 1.13 | 0.776 | 1.52 | 0.551 | 0.92 | 1.9 | 0.614 | 0.425 | 0.469 | 0.383 | 1.27 | 1.37 | 1.16 | 1.36 | 1.48 | 2.18 | TGI (DU-145): 1.27 µM; TGI (A549): 1.42 µM; TGI (K562): 1.93 µM; CC50 (K562): 1.93 µM; CC50 (PANC-1): 1.64 µM; CC50 (HT-29): 0.668 µM; GI50 (LoVo [3]): 0.69 µM; TGI (LoVo [3]): 1.18 µM; CC50 (LoVo [3]): 1.89 µM; GI50 (LoVo [4]): 0.69 µM; TGI (LoVo [4]): 1.04 µM; CC50 (LoVo [4]): 1.66 µM; CC50 (HeLa): 0.971 µM; GI50 [5]: 1.42 µM; LC50 (concentration giving 50% net cell kill) [5]: 1.24 µM; TGI [5]: 1.42 µM
3 | C=C1NC(=O)[C@H](Cc2ccccc2)NC(=O)[C@@H](C(C)C)NC(=O)[C@@H]([C@H](C)CC)NC(=O)[C@H](NC(=O)[C@H](NC(=O)[C@H](CCCN)NC(=O)[C@H]2CCCN2C(=O)[C@H](NC(=O)[C@@H](NC(=O)[C@@H](NC(=O)[C@H](NC(=O)CCCC(C)C)C(C)C)[C@@H](C)O)C(C)C)C(C)C)[C@H](C)CC)[C@H](C)OC(=O)[C@H](C(C)C)NC1=O | 1.11 | 0.73 | 1.44 | 1.86 | 1.41 | 0.442 | 0.63 | 0.334 | 0.366 | 0.349 | 0.392 | 0.412 | 0.458 | 0.36 | 1.13 | 1.1 | 1.16 | 1.07 | 1.2 | 2.47 | GI50 (DU-145): 0.901 µM; TGI (A549): 1.14 µM; TGI (K562): 3.01 µM; CC50 (K562): 1.95 µM; CC50 (PANC-1): 1.79 µM; GI50 (HT-29): 0.638 µM; TGI (HT-29): 0.804 µM; CC50 (HT-29): 0.612 µM; GI50 (LoVo [3]): 0.309 µM; TGI (LoVo [3]): 0.318 µM; CC50 (LoVo [3]): 0.295 µM; GI50 (LoVo [4]): 0.393 µM; TGI (LoVo [4]): 3.72 µM; CC50 (LoVo [4]): 0.235 µM; CC50 (HeLa): 0.646 µM; GI50 [5]: 0.893 µM; LC50 (concentration giving 50% net cell kill) [5]: 0.791 µM; TGI [5]: 0.842 µM
